Active and inactive are the calls of the source.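 How the source made its calls, unless noted: active means GFP response above 150% of the DMSO level; inconclusive means fewer than 70 events counted for a yeast strain; inactive means the rest.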
Assays:
[1] = hit retest on RPL19A-GFP reporter strain – cell-based, S. cerevisiae, flow cytometry, cherry picks, mother/daughter gates, confirmation (AID 2270;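 active means GFP response below 50% of the DMSO control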); conditions: 3 h, at 10 µM, stronger effect = lower value, 100 = same GFP as DMSO wells
[2] = yeast TOR pathway reporter LAP4-GFP change – cell-based, cherry picks, flow cytometry, mother/daughter gates, confirmation (AID 2271;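 active means GFP response above 150% of the DMSO control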;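 further: ratio of sample to DMSO plate mean so 100% equals DMSO level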); conditions: S. cerevisiae LAP4-GFP strain, 3 h, at 10 µM, stronger effect = higher value, 100 means same as DMSO control
In short: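 System: GFP-fusion yeast strain | Input: Yeast cells seeded at OD600 of 0.2 | Technique: HT flow cytometry, GFP fluorescence channel | Read-out: % GFP response vs DMSO | Dosing: Single test-compound dose, 10 µM final | Controls: Positive rapamycin (400 ng/mL), negative DMSO | Times: 3 h treatment at 30 °C with rotation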

[3] = TOR pathway reporter MEP2-GFP, retest of hits – S. cerevisiae, flow cytometry GFP, cherry picks, confirmation (AID 2272;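 active means GFP response above 150% of the DMSO control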;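 further: ratio of well signal to plate DMSO mean so 100% equals DMSO level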); conditions: S. cerevisiae MEP2-GFP strain, 3 h, at 10 µM, stronger effect = higher value
[4] = yeast AGP1-GFP fluorescence change, single-dose – cell-based, flow cytometry, S. cerevisiae, cherry picks, confirmation (AID 2273);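 further: median GFP channel fluorescence over the whole cell population gate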; conditions: S. cerevisiae AGP1-GFP strain, 3 h, at 10 µM
[5] = TOR pathway CIT2 reporter hit retest – S. cerevisiae, GFP fusion, cherry picks, mother/daughter gates, confirmation (AID 2274); conditions: S. cerevisiae CIT2-GFP strain, flow cytometry, 3 h, at 10 µM, stronger effect = higher value
[6] = measured here: daughter cell gate
[7] = measured here: mother cell gate
[8] = measured here: daughter cell gate response
[9] = measured here: mother cell gate response

Compound	GFP response vs DMSO [1]	GFP response vs DMSO [1, 6] [%]	GFP response vs DMSO [1, 7] [%]	GFP response relative to DMSO [2]	GFP response relative to DMSO [2, 8] [%]	GFP response relative to DMSO [2, 9] [%]	GFP response vs DMSO [3]	GFP response, % of DMSO [4]	GFP response, % of DMSO [5]	GFP response, % of DMSO [5, 6] [%]	GFP response, % of DMSO [5, 7] [%]
CCCCn1c(=O)c(C(=O)OCC)c(O)c2ccccc21	106% (inactive)	101	108	105% (inactive)	102	108	99% (inactive)	97.5% (inactive)	94.4% (inactive)	90.2	94.4
COC(=O)c1cc(NC(=O)c2c(Cl)nc3sccn23)cc(C(=O)OC)c1	97% (inactive)	98.6	96.9	92.8% (inactive)	92.8	92.9	102% (inactive)	90% (inactive)	99.7% (inactive)	101	99.7
COC(=O)Cn1cc(/C=C/c2cc[n+](C)cc2)c2ccccc21	99.3% (inactive)	99.3	98.2	97.7% (inactive)	99	98.4	112% (inactive)	104% (inactive)	104% (inactive)	105	104
CC(C)C(=O)Nc1ccc(NC(=O)c2cc3ccccc3o2)cc1	99.6% (inactive)	100	98.6	102% (inactive)	101	102	99.3% (inactive)	99.1% (inactive)	100% (inactive)	97.6	100
Cc1ccc(NC(=O)c2ccccc2O)cc1	103% (inactive)	102	102	100% (inactive)	95	99.5	110% (inactive)	101% (inactive)	104% (inactive)	106	99.1
Cc1cc(C)c(S(=O)(=O)NCC23C=CC(O2)C2C(=O)N(c4ccccc4)C(=O)C23)c(C)c1 (configuration not stated)	102% (inactive)	103	103	105% (inactive)	105	108	102% (inactive)	100% (inactive)	104% (inactive)	101	105
O=C(Nc1cccc(C(F)(F)F)c1)Oc1ccc(Cl)c2cccnc12	98% (inactive)	97.6	98.2	110% (inactive)	108	111	103% (inactive)	99.3% (inactive)	108% (inactive)	110	107
O=[N+]([O-])c1cc(/C=N/O)ccc1Oc1ccccc1Cl	76.7% (inactive)	75.3	70.2	146% (inactive)	106	134	146% (inactive)	135% (inactive)	155% (active)		
Cc1ccccc1N1C(=O)c2cccc3c(N(C)CCO)ccc(c23)C1=O	99.5% (inactive)	99.8	100	100% (inactive)	99.3	98.5	104% (inactive)	103% (inactive)	101% (inactive)	102	100
O=C(NC(=S)NNC(=O)c1cnccn1)c1ccc(Cl)cc1	103% (inactive)	95	98.2	279% (active)	241	260	114% (inactive)	95.7% (inactive)	106% (inactive)	105	98.2
O=C(Nc1c(-c2ccccc2)nc2ccccn12)c1ccco1	100% (inactive)	102	99.8	99.2% (inactive)	94.4	96.1	98.3% (inactive)	98.9% (inactive)	103% (inactive)		106
O=C(Nc1nc2ccc(F)cc2s1)c1ccccn1	102% (inactive)	102	99.3	185% (active)	156	193	116% (inactive)	107% (inactive)	99.7% (inactive)	105	92.8
CCn1cc(/C=C/c2cc[n+](C)cc2)c2ccccc21	105% (inactive)	101	107	117% (inactive)	119	117	154% (inactive)	108% (inactive)			
COc1ccc(C(=O)c2nccc3ccccc23)cc1	96.8% (inactive)	86.1	91.3	106% (inactive)	104	99.3	96.2% (inactive)	100% (inactive)	98.3% (inactive)		
O=C(CS(=O)c1ccccc1[N+](=O)[O-])Oc1ccc(Br)cc1 (configuration not stated)	101% (inactive)	105	96.5	168% (active)	167	164	101% (inactive)	107% (inactive)	98.6% (inactive)	105	91.5
